Assay results from ChEMBL document CHEMBL1125750, “Dual antagonists of platelet activating factor and histamine. Identification of structural requirements for dual activity of N-Acyl-4-(5,6-dihydro-11H-benzo [5,6]cyclohepta-[1,2-b]pyridin-11-ylidene)piperidines” (J Med Chem, 1991).
pKi: −log10 of the molar value.

Tests used:
Histamine H1 receptor = Histamine H1 receptor (Rattus norvegicus, UniProt P31390); experiment: Binding affinity to histamine H1 receptor in rat brain membranes was evaluated using [3H]-pyrilamine as radioligand; assay type: cell membranes
Cavia porcellus [1] = experiment: Compound tested for its %inhibition of guinea pig bronchospasm at a peroral dose of 10 mg/Kg and after 2 hr followed by iv challenge with 10 ug/Kg of histamine
Cavia porcellus [2] = experiment: Compound tested for inhibition of guinea pig bronchospasm at a peroral dose of 10 mg/Kg and after 2 hr followed by iv challenge with 0.4 ug/Kg of PAF; assay type: functional, Bronchiole
Cavia porcellus [3] = experiment: Compound tested for its %inhibition of guinea pig bronchospasm at a peroral dose of 10 mg/Kg and after 2 hr followed by iv challenge with 10 ug/Kg of histamine; remark: listed apart in the source
Cavia porcellus [4] = experiment: Compound tested for its %inhibition of guinea pig bronchospasm at a peroral dose of 3 mg/Kg and after 2 hr followed by iv challenge with 0.4 ug/Kg of histamine
Cavia porcellus [5] = experiment: Compound tested for its %inhibition of guinea pig bronchospasm at a peroral dose of 10 mg/kg and after 2 hr followed by iv challenge with 0.4 micro g/kg of PAF.; assay type: functional; details: Bronchiole, route oral
Summary of the method: (§1)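 Compound given orally 2 h before an iv PAF challenge at 0.4 µg/kg. Values are reported as mean ± standard error of the mean unless noted otherwise, with N animals per determination.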

Cavia porcellus [6] = experiment: Compound tested for its %inhibition of guinea pig bronchospasm at a peroral dose of 10 mg/kg and after 2 hr followed by iv challenge with 0.4 micro g/kg of histamine.; assay type: functional; details: Bronchiole, route oral
[7] = %inhibition of guinea pig bronchospasm at a peroral dose of 10 mg/kg and after 2 hr followed by iv challenge with 0.4 micro g/kg of PAF; assay type: functional; details: Cavia porcellus, Bronchiole, route oral; summary of the method: as §1

Chain of Histamine H1 receptor (P31390 whole entry): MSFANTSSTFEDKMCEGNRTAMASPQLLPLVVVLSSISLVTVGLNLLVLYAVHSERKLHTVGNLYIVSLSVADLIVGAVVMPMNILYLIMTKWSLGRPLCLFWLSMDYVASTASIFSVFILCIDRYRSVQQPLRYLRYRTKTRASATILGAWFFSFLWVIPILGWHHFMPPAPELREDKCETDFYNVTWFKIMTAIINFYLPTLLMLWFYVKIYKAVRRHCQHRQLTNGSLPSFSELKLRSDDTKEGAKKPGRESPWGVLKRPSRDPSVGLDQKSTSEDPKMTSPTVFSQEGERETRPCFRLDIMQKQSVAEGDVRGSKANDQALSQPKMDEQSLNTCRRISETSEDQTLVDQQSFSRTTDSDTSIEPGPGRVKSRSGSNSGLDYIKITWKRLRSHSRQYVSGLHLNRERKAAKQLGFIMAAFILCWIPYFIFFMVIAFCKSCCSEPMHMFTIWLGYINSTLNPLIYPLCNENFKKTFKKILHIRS

## CCC(=O)N1CCC(=C2c3ccc(Cl)cc3CCc3cccnc32)CC1
Histamine H1 receptor
  pKi: 7.32

## CC(=O)N(C)CC/C=C1\c2ccc(Cl)cc2CCc2cccnc21
Histamine H1 receptor
  pKi: 6.54

## COc1ccc2c(c1)CCc1cccnc1C2=C1CCN(C(C)=O)CC1
Histamine H1 receptor
  pKi: 5.80

## CC(=O)N1CCC(=C2c3cc(Cl)c(Cl)cc3CCc3cccnc32)CC1
Histamine H1 receptor
  pKi: 5.51

## CC(=O)N1CCC(=C2c3ccccc3CCc3cccnc32)CC1
Cavia porcellus [1]
  Inhibition: 96%
Cavia porcellus [2]
  Inhibition: 44%
Histamine H1 receptor
  pKi: 5.70

## CC(=O)N1CCC(=C(c2ccc(Cl)cc2)c2ccccn2)CC1
Histamine H1 receptor
  pKi: < 5.20

## O=C(c1ccccc1)N1CCC(=C2c3ccc(Cl)cc3CCc3cccnc32)CC1
Histamine H1 receptor
  pKi: 6.72

## CC(=O)N(C)CC/C=C1/c2ccc(Cl)cc2CCc2cccnc21
Histamine H1 receptor
  pKi: 6.07

## CC(=O)N1CCC(=C2c3ccc(Br)cc3CCc3cccnc32)CC1
Cavia porcellus [3]
  Inhibition: 99%

## CC(=O)N1CCC(=C2c3ccc(C)cc3CCc3cccnc32)CC1
Histamine H1 receptor
  pKi: 6.72

## CC(=O)N1CCC(=C2c3cc(F)ccc3CCc3cccnc32)CC1
Histamine H1 receptor
  pKi: 5.54

## O=CN1CCC(=C2c3ccc(Cl)cc3CCc3cccnc32)CC1
Histamine H1 receptor
  pKi: 7.68

## CCCC(=O)N1CCC(=C2c3ccc(Cl)cc3CCc3cccnc32)CC1
Histamine H1 receptor
  pKi: 7.29

## CC(=O)N1CCC(=C2c3cc(Cl)ccc3CCc3cccnc32)CC1
Histamine H1 receptor
  pKi: 5.82

## CC(=O)N1CCC(=C2c3ccccc3CCc3ccccc32)CC1
Histamine H1 receptor
  pKi: 5.30

## CC(=O)C1CCC(=C2c3ccc(Cl)cc3CCc3cccnc32)CC1 (stereo not given)
Histamine H1 receptor
  pKi: 5.92

## CC(C)(C)C(=O)N1CCC(=C2c3ccc(Cl)cc3CCc3cccnc32)CC1
Histamine H1 receptor
  pKi: 7.09

## CC(=O)N1CCC(=C2c3cc(F)c(F)cc3CCc3cccnc32)CC1
Cavia porcellus [1]
  Inhibition: 0%
Histamine H1 receptor
  pKi: 5.00

## CC(=O)N1CCC(=C2c3ccc(F)cc3CCc3cccnc32)CC1
Histamine H1 receptor
  pKi: 6.14
Cavia porcellus [4]
  Inhibition: 79%

## CC(=O)N1CCC(=C2c3ccc(O)cc3CCc3cccnc32)CC1
Histamine H1 receptor
  pKi: < 5.20

## Cc1nnc2n1-c1sc(CCC(=O)N3CCOCC3)cc1C(c1ccccc1Cl)=NC2 [APAFANT]
Cavia porcellus [5]
  inhibition in vivo at 10 mg/kg: 60%
Cavia porcellus [6]
  inhibition in vivo at 10 mg/kg: 7%
[7]
  inhibition in vivo at 10 mg/kg: 99%

## CN1CCC(=C2c3ccccc3CCc3cccnc32)CC1 [AZATADINE]
Histamine H1 receptor
  pKi: 8.41

## CC(=O)N1CCC(=C2c3ccc(Cl)cc3CCc3cccnc32)CC1 [SCH-37370]
Cavia porcellus [3]
  Inhibition: 99%
Histamine H1 receptor
  pKi: 6.49
